This note sets out measurements from ChEMBL document CHEMBL1153403, “Design, synthesis, and evaluation of novel fluoroquinolone-aminoglycoside hybrid antibiotics” (J Med Chem, 2009).

Test [1] relates to Escherichia coli. In words: Antibacterial activity against Escherichia coli BL21 by double-microdilution method. Type of test: functional.
The test system of test [2] is Escherichia coli. In words: Resistance index, MIC for aminoglycosides-resistant Escherichia coli BL21 harboring pETSACG1 expressing APH(3')-3a enzyme to MIC for Escherichia coli BL21. The class given is functional. In short, it runs like this:
(§1)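 Ratio of MIC on the plasmid-bearing resistant strain to MIC on its background strain (pETSACG1 vs BL21; pET9d or pSF815 vs XL1 blue). MICs by NCCLS double microdilution from starting concentrations of 384 and 1.5 µg/mL, in duplicate, two to four experiments.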

Test [3] has as its system Escherichia coli. Put plainly: Antibacterial activity against aminoglycosides-resistant Escherichia coli XL1-blue harboring pSF815 expressing AAC(6')-APH(2'') enzyme by double-microdilution method. Type of test: functional.
Test [4] relates to Escherichia coli. In words: Antibacterial activity against Escherichia coli ATCC 25922 by double-microdilution method. The class given is functional.
Test [5] relates to Escherichia coli. In words: Inhibition of protein synthesis in Escherichia coli S30 extracts assessed as luciferase activity after 1 hr by coupled transcription/translation assay. The class given is functional. The method, boiled down: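 Coupled transcription/translation of the pBESTluc plasmid in E. coli S30 extract with varying compound concentrations, 37 °C for 60 min. Reactions were cooled on ice, diluted in Tris-phosphate pH 7.8 reagent, and luciferase luminescence was read immediately after substrate addition. IC50 came from concentration-response curves fitted to at least two independent experiments.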

The subject of test [6] is Staphylococcus aureus. Put plainly: Antibacterial activity against methicillin-resistant Staphylococcus aureus ATCC 43300 by double-microdilution method. The class given is functional.
The test system of test [7] is Escherichia coli. Put plainly: Resistance index, MIC for aminoglycosides-resistant Escherichia coli XL1-blue harboring pET9d expressing APH(3')-1a enzyme to MIC for Escherichia coli XL1-blue. The class given is functional. The method, boiled down: as §1
Test [8] concerns Escherichia coli. In words: Antibacterial activity against kanamycin-resistant Escherichia coli AG100B expressing aminoglycosides resistant APH(3')-1 enzyme by double-microdilution method. The class given is functional.
Test [9] is described as follows: Inhibition of Escherichia coli topoisomerase 4 assessed as reduction in supercoiled pBR322 DNA relaxation activity after 30 mins by electrophoresis. In short, it runs like this: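 E. coli TopoIV relaxation of supercoiled pBR322 in 40 mM HEPES-KOH pH 7.6 with 100 mM potassium glutamate, 10 mM Mg(OAc)₂, 10 mM DTT, 1 mM ATP and 50 µg/mL albumin. Incubated 37 °C for 30 min, stopped with EDTA, loading dye and chloroform/isoamyl alcohol, then run on 1% agarose. Supercoiled DNA percentage was quantified from gel images. IC50 is the 50% reduction versus drug-free control.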

Test [10] deals with Escherichia coli. Put plainly: Antibacterial activity against Escherichia coli XL1-blue by double-microdilution method. Type of test: functional.
Test [11] concerns Escherichia coli. In words: Antibacterial activity against kanamycin-resistant Escherichia coli AG100A expressing aminoglycosides resistant APH(3')-1 enzyme by double-microdilution method. The class given is functional.
Test [12] has as its system Escherichia coli. Put plainly: Antibacterial activity against aminoglycosides-resistant Escherichia coli XL1-blue harboring pET9d expressing APH(3')-1a enzyme by double-microdilution method. The class given is functional.
In test [13] the test system is Bacillus subtilis. Put plainly: Antibacterial activity against aminoglycosides-susceptible Bacillus subtilis ATCC 6633 by double-microdilution method. The class given is functional.
Test [14] in a line: Inhibition of Escherichia coli DNA gyrase assessed as reduction in relaxed pBR322 DNA supercoiling activity after 1 hr by electrophoresis. In short, it runs like this: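 Supercoiling of relaxed pBR322 (12.5 ng/µL) by E. coli DNA gyrase in 35 mM Tris-Cl pH 7.5 with 24 mM KCl, 4 mM MgCl₂, 2 mM DTT, 1.8 mM spermidine, 1 mM ATP, 6.5% glycerol and 0.1 mg/mL BSA. Incubated 37 °C for 1 h, stopped with loading dye plus chloroform/isoamyl alcohol, and resolved on 1% agarose. IC50 is the concentration halving activity versus drug-free control.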

Test [15] relates to Escherichia coli. In words: Resistance index, MIC for aminoglycosides-resistant Escherichia coli XL1-blue harboring pSF815 expressing AAC(6')-APH(2'') enzyme to MIC for Escherichia coli XL1-blue. Type of test: functional. The method, boiled down: as §1
The test system of test [16] is Escherichia coli. Put plainly: Antibacterial activity against aminoglycosides-resistant Escherichia coli BL21 harboring pETSACG1 expressing APH(3')-3a enzyme by double-microdilution method. Type of test: functional.
In test [17] the test system is Escherichia coli. Put plainly: Antibacterial activity against Escherichia coli R477-100 by double-microdilution method. The class given is functional.
Test [18] can be described thus: Activity at aminoglycoside 3'-phosphotransferase 3a.
Test [19] is described as follows: Ratio of kcat/km for aminoglycoside 3'-phosphotransferase 3a.
Setting [20] is: Escherichia coli, 1 h, read-out: IC50.

Each structure is given as a SMILES string. Values after ≈ are worked out from the molar mass of the structure shown. A value given as a limit tells only on which side of the number the result lay.

Take `NC[C@@H]1O[C@H](O[C@H]2[C@@H](O)[C@H](O[C@@H]3[C@@H](O)[C@H](N)C[C@H](N)[C@H]3O[C@H]3O[C@H](CN)[C@@H](O)[C@H](O)[C@H]3N)O[C@@H]2COCc2cn(CCN3CCN(c4cc5c(cc4F)c(=O)c(C(=O)O)cn5C4CC4)CC3)nn2)[C@H](N)[C@@H](O)[C@@H]1O`: the MIC in [1] was determined as 0.2 µg/mL (≈ 0.19 µM); in test [3], 12 µg/mL (≈ 11.4 µM); in [4] it was 3 µg/mL (≈ 2.85 µM); in test [6] it was 6 µg/mL (≈ 5.7 µM); in [8], 12 µg/mL (≈ 11.4 µM); in test [10] it was 3 µg/mL (≈ 2.85 µM). Moreover, the MIC in test [11] was 0.38 µg/mL (≈ 0.361 µM); in test [12] it was 12 µg/mL (≈ 11.4 µM); in [13], 0.75 µg/mL (≈ 0.712 µM); in test [16] it was 0.2 µg/mL (≈ 0.19 µM); in test [17], 3 µg/mL (≈ 2.85 µM). Also, the Ratio in test [2] came out at 1; in test [7] it was 4; in test [15] it was 4. The IC50 in [5] (setting [20]) was 18100 nM; in test [9] (read-out: IC50), 7900 nM; in test [14] (read-out: IC50) it was 41 nM.

Take `NC[C@@H]1O[C@H](O[C@H]2[C@@H](O)[C@H](O[C@@H]3[C@@H](O)[C@H](N)C[C@H](N)[C@H]3O[C@H]3O[C@H](CN)[C@@H](O)[C@H](O)[C@H]3N)O[C@@H]2C(=O)Nc2ccc(-c3cn(Cc4ccc(CN5CCN(c6cc7c(cc6F)c(=O)c(C(=O)O)cn7C6CC6)CC5)cc4)nn3)cc2)[C@H](N)[C@@H](O)[C@@H]1O`: the MIC in test [1] is 0.4 µg/mL (≈ 0.332 µM); in [3], 24 µg/mL (≈ 19.9 µM); in [4], 3 µg/mL (≈ 2.49 µM); in test [6], 3 µg/mL (≈ 2.49 µM); in test [8], 3 µg/mL (≈ 2.49 µM); in [10] it was 3 µg/mL (≈ 2.49 µM). Besides, the MIC was found to be 0.75 µg/mL (≈ 0.623 µM) in test [11]; 3 µg/mL (≈ 2.49 µM) in test [12]; 1.5 µg/mL (≈ 1.25 µM) in test [13]; 0.4 µg/mL (≈ 0.332 µM) in [16]; 1.5 µg/mL (≈ 1.25 µM) in test [17]. Moreover, the Ratio amounted to 1 in test [2], 1 in test [7] and 8 in test [15]. The IC50 was found to be 16700 nM in [5] (setting [20]), 550 nM in test [9] (read-out: IC50) and 85 nM in [14] (read-out: IC50).

For `NC[C@@H]1O[C@H](O[C@H]2[C@@H](O)[C@H](O[C@@H]3[C@@H](O)[C@H](N)C[C@H](N)[C@H]3O[C@H]3O[C@H](CN)[C@@H](O)[C@H](O)[C@H]3N)O[C@@H]2CO)[C@H](N)[C@@H](O)[C@@H]1O` [FRAMYCETIN], the MIC in test [1] is 6 µg/mL (≈ 9.76 µM); in test [3], more than 384 µg/mL; in test [4], 48 µg/mL (≈ 78.1 µM); in test [6], 384 µg/mL (≈ 625 µM); in test [8], 384 µg/mL (≈ 625 µM); in test [10], 6 µg/mL (≈ 9.76 µM). Also, the MIC in [11] was determined as 96 µg/mL (≈ 156 µM); in [12], 96 µg/mL (≈ 156 µM); in test [13], 1.5 µg/mL (≈ 2.44 µM); in test [16], 48 µg/mL (≈ 78.1 µM); in test [17] it was 24 µg/mL (≈ 39 µM). In addition, the Ratio is reported as 8 in [2], 16 in [7] and more than 64 in test [15]. For the same molecule, the Km in test [18] is 5.7 µM. Further, the kcat in test [18] came to 2.4 s⁻¹. For the same molecule, the values for the IC50 in test [5] (setting [20]), in test [9] and in [14] were 10500 nM, “Not Active” and “Not Active”, respectively. Also, in test [19], the kcat/Km worked out at 42 ×10⁴ /M/s.

With `NC[C@@H]1O[C@H](O[C@H]2[C@@H](O)[C@H](O[C@@H]3[C@@H](O)[C@H](N)C[C@H](N)[C@H]3O[C@H]3O[C@H](CN)[C@@H](O)[C@H](O)[C@H]3N)O[C@@H]2C(=O)Nc2ccc(-c3cn(CC(O)CN4CCN(c5cc6c(cc5F)c(=O)c(C(=O)O)cn6C5CC5)CC4)nn3)cc2)[C@H](N)[C@@H](O)[C@@H]1O` (some centres not stated), the MIC stood at 3 µg/mL (≈ 2.59 µM) in test [4]; 24 µg/mL (≈ 20.7 µM) in test [6]; 6 µg/mL (≈ 5.18 µM) in test [8]; 0.75 µg/mL (≈ 0.648 µM) in [11]; 6 µg/mL (≈ 5.18 µM) in [13]; 6 µg/mL (≈ 5.18 µM) in test [17]. In addition, the IC50 in test [5] (setting [20]) was 2200 nM; in test [9] (read-out: IC50) it was 580 nM; in [14] (read-out: IC50) it was 73 nM.

As for `NC[C@@H]1O[C@H](O[C@H]2[C@@H](O)[C@H](O[C@@H]3[C@@H](O)[C@H](N)C[C@H](N)[C@H]3O[C@H]3O[C@H](CN)[C@@H](O)[C@H](O)[C@H]3N)O[C@@H]2C(=O)NCc2cn(CC(O)CN3CCN(c4cc5c(cc4F)c(=O)c(C(=O)O)cn5C4CC4)CC3)nn2)[C@H](N)[C@@H](O)[C@@H]1O` (some centres not stated), the MIC in test [1] was determined as 0.2 µg/mL (≈ 0.182 µM); in test [3], 48 µg/mL (≈ 43.8 µM); in [4], 3 µg/mL (≈ 2.74 µM); in test [6] it was 12 µg/mL (≈ 10.9 µM); in [8], 12 µg/mL (≈ 10.9 µM); in test [10], 6 µg/mL (≈ 5.47 µM). Also, the MIC in test [11] stood at 0.75 µg/mL (≈ 0.684 µM); in test [12] it was 12 µg/mL (≈ 10.9 µM); in [13], 3 µg/mL (≈ 2.74 µM); in test [16] it was 0.2 µg/mL (≈ 0.182 µM); in test [17], 6 µg/mL (≈ 5.47 µM). The values for the Ratio in test [2], in [7] and in [15] were 1, 2 and 8, respectively. In addition, the Km in test [18] amounted to 86.8 µM. Moreover, the kcat in test [18] amounted to 2.5 s⁻¹. In [19], the kcat/Km was 2.9 ×10⁴ /M/s.

Take `O=C(O)c1cn(C2CC2)c2cc(N3CCNCC3)c(F)cc2c1=O` [CIPROFLOXACIN]: the minimal inhibitory concentration (MIC) in test [1] is less than 0.005 µg/mL; in test [6], 0.2 µg/mL (≈ 0.604 µM); in [11], less than 0.005 µg/mL; in test [13], 0.02 µg/mL (≈ 0.0604 µM). Further, the IC50 result in test [5] is “Not Active”; in test [9] (read-out: IC50) it was 10800 nM; in test [14] (read-out: IC50) it was 1300 nM.
